Assay results from different studies.
Lines come from different studies, so protocols differ.
Target: Serine/threonine-protein kinase Nek4 (NEK4, Homo sapiens, UniProt P51957)

SMILES	test	conditions	measurement	value
Cc1sc(C(=O)NC2COC2)cc1-n1cc(NC(=O)Nc2c(F)cccc2Cl)cn1	enzyme activity, inhibitor	10 µM	remaining activity	75.5%
CC(C)(C)c1nc2c(s1)c1nc(N)ncc1c1ccc(NS(=O)(=O)c3c(F)cccc3F)c(F)c12	enzyme activity, inhibitor, radiometric	1 µM	remaining activity	96%
CCCCNc1ncc2c(-c3ccc(F)cc3)nn(C[C@H]3CC[C@H](N)CC3)c2n1	target engagement in cells, inhibitor, chemoproteomics	20 mM	inhibition	-16.7%
CCC(=O)N[C@@H]1CC[C@H](C(=O)N(C)c2ccc(-c3nc4ccccc4o3)cc2)C1	cell-free assay, competition with immobilised ligand	1 µM	remaining binding	95%
COc1cc(Cl)c(C(=O)N[C@@H](CN[C@H]2CC[C@@H](N)CC2)Cc2ccc(C#N)cc2)cc1-c1ccc(CN[C@H](C)c2ccc(C)cc2)o1	enzyme activity, inhibitor	1 µM	remaining activity	106%
N#CCCc1ccc2c(c1)-c1[nH]c3ccc([N+](=O)[O-])cc3c1CC(=O)N2	cell-free assay	0.5 µM	remaining signal	104%
c1ccc(CNc2nc(N3CCOc4ccccc43)nc3c2CCCC3)cc1	target engagement in cells, inhibitor, chemoproteomics	20 mM	inhibition	-18.5%
COc1cc2ncnc(Nc3ccc(Oc4ccccc4)cc3C)c2cc1OC	enzyme activity, inhibitor	1 µM	inhibition	1%
CS(=O)(=O)N1CCCC(NC(=O)[C@H](CCC2CCCCC2)NC(=O)c2ccc(CNC(=O)c3cnc4ccccn34)cc2)C1 (stereo partly drawn)	cell-free assay, competition with immobilised ligand	0.1 µM	remaining binding	100%
CN(C)C1CCN(CC#Cc2nn(C3CCCC3)c3nc(NCc4ccccc4)ncc23)C1 (stereo not drawn)	enzyme activity, inhibitor, FRET	10 µM	inhibition	12%
O=C(NCCCC1CCCCC1)c1ccc(CNC(=O)c2cnn(-c3ccccc3)c2C(F)(F)F)cc1	cell-free assay, competition with immobilised ligand	0.1 µM	remaining binding	100%
O=C(Nc1cnn(-c2csc(C(=O)NC3COC3)c2)c1)Nc1ccccc1Cl	enzyme activity, inhibitor	5 µM	remaining activity	109%
Cc1c(NC(=O)c2cc(C(N)=O)nc3cc(F)ccc23)c(C(F)(F)F)nn1Cc1ccc(C#N)cc1	cell-free assay, competition with immobilised ligand	1 µM	remaining binding	92%
O=C1NC(=O)c2cc(Nc3ccc(F)cc3)c(Nc3ccc(F)cc3)cc21	cell-free assay	0.5 µM	remaining signal	107%
CCCOc1ccc([C@H]2[C@H](C(=O)O)[C@@H](c3ccc4c(c3)OCO4)CN2CC(=O)Nc2c(CC)cccc2CC)cc1	cell-free assay, competition with immobilised ligand	1 µM	remaining binding	71%
Cc1ccc(C(=O)Nc2ccc(CN3CCN(C)CC3)c(C(F)(F)F)c2)cc1C#Cc1cnc2cccnn12	enzyme activity, inhibitor	23.5 nM	remaining activity	61%
O=C1Nc2ccc(Cl)cc2C1=Cc1cc(Cl)c(O)c(Cl)c1	cell-free assay	0.5 µM	remaining signal	88.2%
COc1ccc2c(c1)O[C@@H](c1ccc(OC)c(OC)c1)C[C@H]2NC(=O)C1(c2ccc3c(c2)OC(F)(F)O3)CC1	cell-free assay, competition with immobilised ligand	1 µM	remaining binding	75%
